The values that follow come from ChEMBL document CHEMBL1132920, “Syntheses of (R)- and (S)-2- and 6-fluoronorepinephrine and (R)- and (S)-2- and 6-fluoroepinephrine: effect of stereochemistry on fluorine-induced adrenergic selectivities” (J Med Chem, 2000).

Assay [1] deals with T1, Adrenergic receptor alpha-2 (Rattus norvegicus, UniProt P22086+P19328+P22909).
T1 sequence (P22086 whole entry): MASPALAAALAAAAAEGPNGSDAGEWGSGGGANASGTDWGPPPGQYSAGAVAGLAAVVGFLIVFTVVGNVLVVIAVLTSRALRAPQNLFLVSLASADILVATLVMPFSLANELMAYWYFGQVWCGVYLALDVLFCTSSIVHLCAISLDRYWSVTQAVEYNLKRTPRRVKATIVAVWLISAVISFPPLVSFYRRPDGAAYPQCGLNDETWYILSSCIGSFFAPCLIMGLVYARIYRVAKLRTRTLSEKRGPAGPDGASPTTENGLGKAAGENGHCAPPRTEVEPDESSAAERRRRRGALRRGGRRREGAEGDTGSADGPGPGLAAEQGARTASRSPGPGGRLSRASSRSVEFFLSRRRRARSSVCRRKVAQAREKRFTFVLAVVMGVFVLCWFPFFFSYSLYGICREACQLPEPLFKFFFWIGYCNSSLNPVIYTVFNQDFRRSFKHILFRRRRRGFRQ
T1 sequence (P19328 whole entry): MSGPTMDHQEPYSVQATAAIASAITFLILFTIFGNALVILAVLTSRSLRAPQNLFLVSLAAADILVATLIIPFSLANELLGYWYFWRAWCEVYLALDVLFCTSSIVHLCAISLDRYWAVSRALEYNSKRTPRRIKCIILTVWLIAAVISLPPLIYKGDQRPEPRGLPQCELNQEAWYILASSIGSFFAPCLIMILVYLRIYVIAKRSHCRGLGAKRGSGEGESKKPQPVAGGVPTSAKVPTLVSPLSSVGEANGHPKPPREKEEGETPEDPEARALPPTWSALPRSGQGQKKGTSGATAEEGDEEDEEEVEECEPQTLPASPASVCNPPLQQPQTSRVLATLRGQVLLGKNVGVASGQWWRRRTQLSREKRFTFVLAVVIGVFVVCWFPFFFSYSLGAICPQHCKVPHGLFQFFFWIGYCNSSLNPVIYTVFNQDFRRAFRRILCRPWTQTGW
T1 sequence (P22909 whole entry): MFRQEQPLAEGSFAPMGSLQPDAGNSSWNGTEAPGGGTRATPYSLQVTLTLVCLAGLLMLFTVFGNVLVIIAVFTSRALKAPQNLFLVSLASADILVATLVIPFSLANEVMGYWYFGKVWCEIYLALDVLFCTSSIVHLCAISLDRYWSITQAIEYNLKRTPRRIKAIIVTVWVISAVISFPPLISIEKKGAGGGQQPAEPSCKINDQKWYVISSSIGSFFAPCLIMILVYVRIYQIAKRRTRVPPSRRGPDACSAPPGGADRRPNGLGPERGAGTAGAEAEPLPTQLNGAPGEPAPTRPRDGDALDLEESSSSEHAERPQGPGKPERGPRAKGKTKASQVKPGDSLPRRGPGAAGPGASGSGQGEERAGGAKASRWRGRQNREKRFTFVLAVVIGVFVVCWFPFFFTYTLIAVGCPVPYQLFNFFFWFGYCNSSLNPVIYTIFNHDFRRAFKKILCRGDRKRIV
In words: Binding of [3H]clonidine to alpha-2-adrenergic receptor of rat cerebral cortical membranes. It is filed as cell membranes, Membrane.

Assay [2] concerns the target Adrenergic receptor alpha-1 (Rattus norvegicus) (UniProt P15823+P23944+P43140). In words: Binding of [3H]prazosin to alpha-1 adrenergic receptor of rat cerebral cortical membranes at 100 uM. It is filed as cell membranes. To be noted: Membrane.
For assay [3], the target named is Beta-1 adrenergic receptor (Rattus norvegicus, UniProt P18090). In words: Binding of [3H]dihydroalprenolol to beta-1 adrenergic receptor of rat cerebral cortical membranes. It is filed as cell membranes, Membrane. The gist of the method: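 Competition assay measuring displacement of specific [3H]dihydroalprenolol binding from rat cerebral cortical membranes to give beta-1 adrenergic receptor affinity.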

For assay [4], the target named is T2, Adrenergic receptor alpha-1 (Rattus norvegicus, UniProt P15823+P23944+P43140).
T2 sequence (P15823 whole entry): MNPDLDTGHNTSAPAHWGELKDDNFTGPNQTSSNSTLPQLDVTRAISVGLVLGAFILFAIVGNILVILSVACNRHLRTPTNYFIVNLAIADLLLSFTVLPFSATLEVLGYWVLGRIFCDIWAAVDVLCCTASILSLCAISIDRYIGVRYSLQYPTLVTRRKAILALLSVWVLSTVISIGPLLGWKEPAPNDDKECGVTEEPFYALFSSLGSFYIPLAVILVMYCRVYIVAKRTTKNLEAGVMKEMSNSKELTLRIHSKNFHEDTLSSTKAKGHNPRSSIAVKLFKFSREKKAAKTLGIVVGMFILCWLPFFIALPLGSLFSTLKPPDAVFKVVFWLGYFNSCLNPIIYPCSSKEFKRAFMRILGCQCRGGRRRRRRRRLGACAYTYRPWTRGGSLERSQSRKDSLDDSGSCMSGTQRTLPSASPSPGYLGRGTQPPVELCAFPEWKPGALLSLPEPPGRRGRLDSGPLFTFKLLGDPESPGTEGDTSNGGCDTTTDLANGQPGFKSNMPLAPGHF
T2 sequence (P23944 whole entry): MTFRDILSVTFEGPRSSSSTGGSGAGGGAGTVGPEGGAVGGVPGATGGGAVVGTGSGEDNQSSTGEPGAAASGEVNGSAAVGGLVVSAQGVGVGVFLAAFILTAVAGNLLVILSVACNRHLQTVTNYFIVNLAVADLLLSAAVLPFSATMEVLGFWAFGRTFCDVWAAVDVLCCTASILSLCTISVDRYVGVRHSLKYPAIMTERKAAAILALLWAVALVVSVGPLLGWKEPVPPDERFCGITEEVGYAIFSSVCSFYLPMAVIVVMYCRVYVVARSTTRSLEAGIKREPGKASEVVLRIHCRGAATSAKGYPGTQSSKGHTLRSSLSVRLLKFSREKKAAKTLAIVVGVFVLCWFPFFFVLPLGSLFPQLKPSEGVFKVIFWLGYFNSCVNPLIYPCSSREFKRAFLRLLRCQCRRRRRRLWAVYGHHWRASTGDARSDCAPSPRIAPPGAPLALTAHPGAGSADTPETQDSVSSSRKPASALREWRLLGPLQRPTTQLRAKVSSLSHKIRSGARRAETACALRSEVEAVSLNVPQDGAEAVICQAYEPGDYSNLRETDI
T2 sequence (P43140 whole entry): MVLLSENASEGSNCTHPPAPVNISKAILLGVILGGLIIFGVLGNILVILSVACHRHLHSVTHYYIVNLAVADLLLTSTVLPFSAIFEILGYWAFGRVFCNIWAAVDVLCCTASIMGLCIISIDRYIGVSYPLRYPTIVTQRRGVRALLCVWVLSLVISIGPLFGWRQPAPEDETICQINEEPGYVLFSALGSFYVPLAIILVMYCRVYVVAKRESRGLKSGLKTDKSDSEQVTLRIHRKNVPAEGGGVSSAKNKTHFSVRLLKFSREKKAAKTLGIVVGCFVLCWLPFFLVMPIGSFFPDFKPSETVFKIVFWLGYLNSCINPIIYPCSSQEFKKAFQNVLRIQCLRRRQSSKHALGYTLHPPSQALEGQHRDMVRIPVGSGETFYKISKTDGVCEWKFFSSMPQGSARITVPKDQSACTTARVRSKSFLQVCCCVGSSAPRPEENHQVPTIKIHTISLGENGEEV
In words: Binding of [3H]prazosin to alpha-1 adrenergic receptor of rat cerebral cortical membranes. It is filed as cell membranes, Membrane. The essentials: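 Affinity at alpha-1 adrenergic receptors measured as inhibition of specific [3H]prazosin binding to rat cerebral cortical membranes.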

Sequence of Beta-1 adrenergic receptor (P18090 whole entry): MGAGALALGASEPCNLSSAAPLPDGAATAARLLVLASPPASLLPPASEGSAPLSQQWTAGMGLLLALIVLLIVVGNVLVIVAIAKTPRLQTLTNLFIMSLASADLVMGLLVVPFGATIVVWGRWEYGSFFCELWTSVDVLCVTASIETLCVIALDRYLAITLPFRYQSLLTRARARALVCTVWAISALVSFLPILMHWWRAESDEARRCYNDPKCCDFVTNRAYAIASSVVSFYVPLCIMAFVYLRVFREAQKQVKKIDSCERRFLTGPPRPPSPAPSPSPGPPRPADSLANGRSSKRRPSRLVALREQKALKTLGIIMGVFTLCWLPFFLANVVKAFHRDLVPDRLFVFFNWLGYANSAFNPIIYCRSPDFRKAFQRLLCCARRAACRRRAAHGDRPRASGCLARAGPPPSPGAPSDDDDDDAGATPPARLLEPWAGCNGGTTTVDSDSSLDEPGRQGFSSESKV

With `NC[C@@H](O)c1ccc(O)c(O)c1F`, the Ki (as a rule, the dissociation constant of the complex between target and ligand, obtained from inhibition or displacement) in assay [1] stood at 0.32 µM. The inhibition (commonly the share of the control response that was lost under treatment) in assay [2] stood at 12%.
`CNCC(O)c1ccc(O)c(O)c1F` (racemic) had a Ki in assay [1] of 0.06 µM.
`CNC[C@@H](O)c1cc(O)c(O)cc1F`: the Ki in assay [3] was about 400 µM; in assay [1], 0.078 µM.
As for `CNC[C@H](O)c1ccc(O)c(O)c1` (racemic) [EPINEPHRINE], the Ki in assay [3] is 2.1 µM.
Take `NC[C@@H](O)c1cc(O)c(O)cc1F`: the Ki in assay [4] is ~ 12 uM.
Still for that read-out and setting: with `NC[C@H](O)c1cc(O)c(O)cc1F` the figure was 3.7 µM.
`CNC[C@H](O)c1ccc(O)c(O)c1F` registered a Ki in assay [1] of 0.067 µM.
`CNCC(O)c1cc(O)c(O)cc1F` (racemic): the Ki in assay [3] is about 140 µM; in assay [1], 0.014 µM.
Take `CNC[C@@H](O)c1ccc(O)c(O)c1` [L-ADRENALINE]: the inhibition constant Ki in assay [3] was found to be 13 µM.
For the molecule `NCCc1ccc(O)c(O)c1F`, the figures for the inhibition constant Ki in assay [3], in assay [1] and in assay [4] were 19 µM, 0.12 µM and 16 µM, respectively.
Consider `NCC(O)c1ccc(O)c(O)c1F` (racemic), for which the Ki in assay [1] is 0.6 µM; in assay [4], ~ 50 uM.
`CNC[C@H](O)c1cc(O)c(O)cc1F`: the inhibitory constant (Ki) is about 100 µM in assay [3] and 0.013 µM in assay [1].
`NCCc1ccc(O)c(O)c1` [DOPAMINE]: the Ki in assay [1] is 0.058 µM; in assay [4], 14 µM.
Take `NCC(O)c1cc(O)c(O)cc1F` (racemic): the inhibition in assay [2] was 20%.
Consider `NCCc1cc(O)c(O)cc1F`, for which the results for the Ki in assay [3], in assay [1] and in assay [4] were 41 µM, 0.04 µM and 6 µM, respectively.
In assay [2], `NCC(O)c1ccc(O)c(O)c1` (single isomer, unassigned) returned an inhibition of 18%.
Consider `CNC[C@@H](O)c1ccc(O)c(O)c1F`, for which the Ki in assay [1] was 0.053 µM; in assay [4] it was ~ 40 uM.
The corresponding values for `NC[C@H](O)c1ccc(O)c(O)c1F` are 0.55 µM and ~ 25 uM.
